Experimental data as given in ChEMBL document CHEMBL4513216, “Probing the Open Global Health Chemical Diversity Library for Multistage-Active Starting Points for Next-Generation Antimalarials” (ACS Infect Dis, 2020).

assay: Toxicity liver stage against HepG2, at 10uM; type: cell-based; set-up: test concentration 10 uM, cell line HepG2-A16-CD81EGFP; conditions: human, HepG2-A16-CD81EGFP cells; read-out: INHIBITION
How it was run: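 Uninfected HepG2-A16-CD81EGFP cells, 3 × 10^3 per well, 1536-well, plated on prespotted compound at 10 μM final, parasite-free screening media added to match infected plates; puromycin 10 μM positive, DMSO 0.5% negative; run in parallel with 48 h PbLuc assay at 37 °C, 5% CO2; viability by CellTiter-Glo luminescence, normalized to controls.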

Structure (SMILES)	cytotoxicity at 10 µM
F[C@@H]1CN(Cc2cccnc2)C[C@@H]1OCc1nc2ccccc2[nH]1	5.22%
COC(=O)[C@H](CCSC)NC(=O)Cn1ccc2c(Cl)cccc21	2.17%
O=S(=O)(NCC1CCN(c2cnccn2)CC1)c1cccs1	6.28%
CCc1nc(-c2noc3ccc(C(=O)NCCN(C)C)cc23)co1	-150%
Cc1cc(C(=O)N2C[C@@H]3CCCO[C@@H]3[C@H](N(C)C(C)C)C2)c(C)[nH]1	10.2%
Cc1noc(C[C@@H]2COC[C@H]3CN(S(=O)(=O)C4CC4)C[C@@H]23)n1	8.37%
CCS(=O)(=O)N1CCC2(CC1)CC[C@@]1(C(=O)NC)CN(C(C)=O)C[C@@H]21	6.1%
CN(C)C(=O)CO[C@@H]1CN(Cc2ccccc2)[C@@H]2CCCO[C@@H]21	3.09%
COCCNC(=O)[C@@H]1CN(c2cc(OC)ncn2)C[C@H]2OCC[C@H]21	-3.06%
Cn1ncc2c1NC(=O)CC2c1c(Cl)cccc1Cl (stereo not given)	55.1%
Cn1nnnc1SCc1cc2c(cc1Cl)OCO2	1.14%
O=C(O)CCNC(=O)Cc1csc(-c2cccc(Cl)c2)n1	8.32%
Cn1ccnc1CN1CCC2(COCCN(Cc3ccsc3)C2)C1 (stereo not given)	-9.81%
Cc1oncc1C(=O)N1CCC2(CCN(Cc3ccccn3)C2=O)C1 (stereo not given)	-11.4%
Cc1ccc(Cl)cc1NCc1nc2n(n1)CCCCC2	5.89%
CCN(CC)c1nc(C)cc(C(=O)Nc2cccc(C(N)=O)c2)n1	14.9%
COCCC(=O)NCc1ccc(-c2ccccc2C(=O)O)nc1	2.28%
Cc1cn[nH]c1C1COCCN1Cc1ccsc1 (stereo not given)	2.56%
Cn1nccc1CCC(=O)NC1CCCN(c2ccccn2)C1 (stereo not given)	4.18%
O=C(c1ccncc1)N1CCC2(COc3ncccc3S(=O)(=O)N2)C1 (stereo not given)	9.62%
OCCN(Cc1ccno1)Cc1cc(Br)ccc1F	6%
O=C(CC1CCCO1)NS(=O)(=O)Cc1cc(-c2ccccc2)no1 (stereo not given)	9.95%

Structure (SMILES)	cytotoxicity at 10 µM
O=C1NCCCCC1Sc1ccc(F)c(F)c1 (stereo not given)	5.58%
N#CC1COCCN1C(=O)c1cccc2cc[nH]c12 (stereo not given)	7.1%
Cc1ccc(-c2cc(CS(=O)(=O)NC3CCCNC3=O)on2)cc1 (stereo not given)	-172%
COC(=O)C(C)(C)NC(=O)c1cnc(C(C)(C)C)s1	3.87%
CNC(=O)c1cccc(NCC(=O)Nc2cc(C)nn2C)c1C	-1.49%
CCc1nc(CCNc2ncccn2)sc1C	14.4%
O=C(CCNCc1cccc2c1OCCCO2)NC1CCCC1	0.66%
CCCS(=O)(=O)CCN1CCN(c2cc(F)ccc2F)CC1	-10%
Cc1cc(C(=O)NCC(O)c2c(Cl)cccc2Cl)nn1C (stereo not given)	-9.38%
NC(=O)CC1CCN(C(=O)NCC2(c3ccccc3F)CC2)CC1	35.2%
Cc1cc(C)c(CNC(=O)N2CCC(N3CCNC3=O)CC2)c(=O)[nH]1	4.16%
CC(=O)NC1CCN(c2c(C#N)cnc3c(C)cc(F)cc23)CC1	7.72%
Cn1cc(C(=O)N2CCN(Cc3ccccn3)CC2)ccc1=O	6.85%
COc1ccnc(N2CCN(C(=O)c3cc(C4CC4)[nH]n3)CC2)n1	6.85%
Cc1ccc2c(c1)C(NCc1nnc3n1CCCCC3)CCCO2 (stereo not given)	-3.39%
CC(=O)N1CCN(C(=O)CN(C)c2ccc(Cl)cn2)CC1	1.79%
CN(CC(=O)N1CCN(CC(C)(C)O)CC1)c1ccc(Cl)cn1	-2.87%
CCCc1noc(CN2CCC(NC(=O)c3ccc(C)s3)CC2)n1	-5.32%
COC(=O)C(C)(C)NC(=O)C1CC(=O)N(CC2CC2)C1 (stereo not given)	-142%
Cc1ncsc1C(=O)Nc1ccccn1	11.3%
COc1cc2c(cc1OC)S(=O)(=O)N(Cc1cnn(C)c1)C2=O	12.6%
Cc1cc(=O)n(C)cc1NC(=O)Cc1cccc(F)c1	-3.86%

Structure (SMILES)	cytotoxicity at 10 µM
CC(C)(C)CCCC(=O)NS(=O)(=O)CC1CC1	-6.19%
CCN(CCC(=O)OC)C(=O)c1cccc(Cn2nc(C)cc2C)c1	7.59%
Cc1ccc(N2CCC(C(=O)NC3CCc4nccn4C3)CC2)nc1 (stereo not given)	-7.39%
CC(C)CCN1CCN(C(=O)c2cnccn2)CC1	0.365%
CN(C)c1cc2c(nn1)CCN(C(=O)c1cc3ccccc3o1)C2	-5.39%
O=C(Cc1cccc(F)c1)NCCNS(=O)(=O)C1CCCC1	3.61%
CCc1ccc(S(=O)(=O)Nc2cn(C)cc(Br)c2=O)cc1	-10.8%
Cc1cc(F)cc(S(=O)(=O)NCCCN2CCC(O)CC2)c1	-20.1%
CCOCC1CN(C(=O)Cc2cccs2)Cc2ccnn2C1 (stereo not given)	-78.7%
Cc1cccc(C(=O)N2CCCn3c(CN4CCCCC4)nnc3C2)c1	-84%
C[C@H]1C[C@@H]2CCN(C(=O)c3cccn3C)C[C@H]2O1	10.1%
O=C(c1ccco1)N1CC[C@H]2[C@H]1CCN2CC1CCOCC1	5.12%
CCCN1CCC(N2CCC(Cn3cc(CC(C)O)nn3)CC2)CC1 (stereo not given)	-1.89%
N[C@H]1CN(C(=O)CCCc2ccc(F)cc2)C[C@@H]1C1CC1	-2.45%
Cc1nc(N2CCCC2C(=O)NC(C)(C)CO)nc2ccccc12 (stereo not given)	0.215%
Cc1c(C(=O)N2CCCC(C(=O)c3nccn3C)C2)c[nH]c(=O)c1C#N (stereo not given)	5.73%
CC(=O)Nc1ccc(C(=O)Nc2cnc3n2CCCC3)c(C)c1	-1.14%
O=C(O)C(c1ccc2[nH]ccc2c1)N1CCN(c2cnccn2)CC1 (stereo not given)	2.56%
CN(C)CCN1CC(C(=O)N2CCC(c3cccc(O)c3)CC2)CC1=O (stereo not given)	0.0902%
CNCc1n[nH]c(=O)n1-c1cccc(Cl)c1Cl	0.396%
CN(C)CCCn1ccnc1C1CCN(C(=O)Cc2cccnc2)CC1	4.77%
Cc1noc(C)c1CN1C[C@@H](C(=O)O)[C@H](c2ccccn2)C1	-6.9%

Structure (SMILES)	cytotoxicity at 10 µM
Cc1cc2nc(-c3cn(C4CCNCC4)nn3)[nH]c2cc1C	-8.1%
CCN(CCOC)C(=O)c1cc(COc2ccc3c(c2)CCCC3)on1	-146%
O=C(CCN1CCOC(C(F)(F)F)C1)NCc1ccccc1Cl (stereo not given)	-3.13%
Cc1noc(C)c1CN1C[C@@H](C(=O)O)[C@H](C(C)C)C1	3.51%
O=C(c1cncc(N2CC[C@@]3(O)CCNC[C@H]3C2)n1)N1CCCC1	-8.19%
c1cnc(N2CCC(C3CCN(CCCn4cccn4)C3)CC2)nc1 (stereo not given)	7.5%
CCSCCNC(=O)C(c1cccc(F)c1)N(C)C (stereo not given)	-11.9%
Cc1nc(CN2CCCC(CCc3c(F)cccc3F)C2)c[nH]1 (stereo not given)	-21%
CCCN1CC(C(=O)Nc2ccccn2)CC1=O (stereo not given)	-16.4%
CC(C)c1nc(N2CC(N3CCCCC3C)C2)c2cnn(C)c2n1 (stereo not given)	-15.5%
Cc1c(CN2CCCC(c3[nH]ncc3S(C)(=O)=O)C2)cnn1C (stereo not given)	4.69%
COc1cccc(S(=O)(=O)NC(=O)CC2CCCO2)c1 (stereo not given)	7.53%
Cc1nn(C)c(N(C)C)c1CNCC(O)c1ccccc1F (stereo not given)	-7.9%
CN(CC(C)(C)O)C1CCCN(Cc2noc(C3CC3)n2)C1 (stereo not given)	0.85%
Cc1cc(CN2CCN(C(=O)NCc3csc(C)n3)CC2)on1	-2.95%
Cc1nc(CN2CCN(CCOc3ccc(C(C)C)c(C)c3)CC2)no1	-11.2%
Cc1cnn(C2CCCN(C(=O)c3ccc(N4CCCC4)nn3)C2)c1 (stereo not given)	-2.38%
Cc1cc(C(=O)N2CCOC(c3nc(C(C)C)n[nH]3)C2)no1 (stereo not given)	-5.13%
COCc1nc(C(=O)N2CCCC(n3nc(C)cc3C)C2)cs1 (stereo not given)	-8.57%
CC(Cn1cccn1)NCc1nc(-c2ccccc2Cl)no1 (stereo not given)	-3.56%
O=C(CCc1ccsc1)N1CCC(Nc2cccnn2)CC1	-4.71%
Cc1cc(C)n(CC2CCCN2C(=O)c2cccc3c2OCO3)n1 (stereo not given)	-15.7%

Structure (SMILES)	cytotoxicity at 10 µM
CC(=O)NCC1CCN(C(=O)NCCOc2ccc3c(c2)CCC3)CC1	-5.31%
CC(C)c1nn(C)c(N2CCOCC2)c1CNCCC(=O)N(C)C	-16.5%
Cc1noc(C)c1C(=O)N1CCC(Nc2cccnn2)CC1	-4.48%
Cc1nn(C)c(C)c1C1CCCN1C(=O)c1ccc(NC2CC2)nc1 (stereo not given)	-2.85%
Cc1nc(C2CCCN2Cc2nc(C)c(C)o2)no1 (stereo not given)	-2.53%
CCCNC(=O)NCc1cccnc1OC	4.6%
COc1cccc(C(=O)NCCCN2CCc3ccccc3C2)c1OC	6.67%
Cc1cnn(CCC(=O)N2CCC(Nc3cccnn3)CC2)c1	-8.11%
COc1ccccc1OCC(=O)NS(=O)(=O)c1ccc(C)s1	-12.7%
c1cnnc(N2CCCC2CNCc2cnc(N3CCCC3)nc2)c1 (stereo not given)	7.96%
Cc1nc(O)cc(C2CCN(Cc3cccc(F)c3F)C2)n1 (stereo not given)	-1.19%
CC1CCN(C(=O)[C@H]2C[C@@H]3CCN(CC4CCOCC4)C[C@@H]3O2)CC1	9.85%
Cc1cc(C(=O)N2C[C@@H]3COC[C@]3(CN(C)C)C2)c(C)o1	-131%
O=S(=O)(C1CC1)N1CCC2(CN(c3ccccn3)C2)C1	5.25%
CS(=O)(=O)CC(=O)N1C[C@H]2CCC[C@@]2(COCc2ccccn2)C1	4.35%
O=C(N1CCCO1)[C@]12COC[C@H]1CN(Cc1cccnc1)C2	8.25%
Cc1cccc(CNC2CCCc3c2cnn3C)c1 (stereo not given)	-8.77%
CC(C)Nc1ncnc2c1CCN(Cc1nccn1C)CC2	0.507%
CCC1=N[C@@]2(CC[C@@H]3CN(CC(C)C)C[C@@H]32)C(=O)N1	4.32%
CSc1nc(N)c2c(n1)N=C1COC(=O)C1C2c1cccc(O)c1 (stereo not given)	32.8%
O=C(c1ccccc1)N1C[C@H]2CC[C@@H](C1)N(Cc1cc(F)ccc1Cl)C2	-4.39%
O=C1[C@@H]2CC[C@@H](CN(S(=O)(=O)c3ccccc3)C2)N1Cc1cscn1	-6.23%
